From ChEMBL document CHEMBL3244044, “Synthesis and antitumor activity of halogen-substituted 4-(3,3-dimethyl-1-triazeno)quinolines” (J Med Chem, 1978) come the findings set out here.

In data set [1] the test system is P388. Description: Antitumor activity against mouse P388 cells allografted mouse assessed as host survival at 20 mg/kg, ip qd for 9 days relative to control. The following applies: route intraperitoneal. In kind it is functional. In short, it runs like this:
(§1)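 NCI protocol: groups of five to ten mice inoculated ip with approximately 10^6 P-388 or L1210 cells. Drug given over a range of dose levels starting 24 h after implantation, once daily for 9 consecutive days. Survival expressed as %T/C = (average survival of treated)/(average survival of control) × 100.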

Data set [2] relates to P388. In words: Antitumor activity against mouse P388 cells allografted mouse assessed as host survival at 40 mg/kg, ip qd for 9 days relative to control. The data set is classed as functional. The settings on record: route intraperitoneal. In short, it runs like this:
as §1

The subject of data set [3] is P388. In words: Antitumor activity against mouse P388 cells allografted mouse assessed as host survival at 60 mg/kg, ip qd for 9 days relative to control. In kind it is functional. The settings on record: route intraperitoneal. In short, it runs like this:
as §1

Data set [4] has as its system Mus musculus. Description: Toxicity in mouse L1210 cells allografted mouse at 50 mg/kg, ip qd for 9 days. Also noted: dose 50 mg/kg, route intraperitoneal. The settings on record: in vivo, 216 h. The data set is classed as organism-based. In short, it runs like this: (§2)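 Groups of five to ten mice were inoculated ip with about 10^6 L1210 cells and dosed once daily for 9 consecutive days beginning 24 h post-implantation. Toxicity was taken as the average body weight change at the end of drug treatment.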

Data set [5] relates to Mus musculus. In words: Toxicity in mouse L1210 cells allografted mouse at 60 mg/kg, ip qd for 9 days. The data set is classed as organism-based. Details: dose 60 mg/kg, route intraperitoneal. The settings on record: in vivo, 216 h. In short, it runs like this: as §2
Data set [6] concerns L1210. In words: Antitumor activity against mouse L1210 cells allografted mouse assessed as host survival at 50 mg/kg, ip qd for 9 days relative to control. In kind it is functional. The settings on record: route intraperitoneal. The method, boiled down: as §1
The subject of data set [7] is L1210. Description: Antitumor activity against mouse L1210 cells allografted mouse assessed as host survival at 60 mg/kg, ip qd for 9 days relative to control. The data set is classed as functional. The settings on record: route intraperitoneal. In short, it runs like this: as §1
For data set [8], the system named is Mus musculus. In words: Toxicity in mouse P388 cells allografted mouse at 20 mg/kg, ip qd for 9 days. The data set is classed as organism-based. Details: dose 20 mg/kg, route intraperitoneal. The following applies: in vivo, 216 h. The method, boiled down: (§3)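 NCI protocol. Groups of five to ten mice were inoculated intraperitoneally with about 10^6 tumor cells. Drug was given ip once daily for 9 consecutive days, starting 24 h after tumor implantation, over a range of dose levels. Toxicity was read as the average body weight change at the end of drug treatment.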

In data set [9] the test system is Mus musculus. In words: Toxicity in mouse P388 cells allografted mouse at 40 mg/kg, ip qd for 9 days. In kind it is organism-based. Also noted: dose 40 mg/kg, route intraperitoneal. The settings on record: in vivo, 216 h. The method, boiled down: as §3
The subject of data set [10] is Mus musculus. In words: Toxicity in mouse P388 cells allografted mouse at 60 mg/kg, ip qd for 9 days. In kind it is organism-based. Details: dose 60 mg/kg, route intraperitoneal. The settings on record: in vivo, 216 h. In short, it runs like this:
as §3

For data set [11], the system named is P388. Description: Antitumor activity against mouse P388 cells allografted mouse assessed as host survival at 100 mg/kg, ip qd for 9 days relative to control. The settings on record: route intraperitoneal. In kind it is functional. In short, it runs like this: as §1
The subject of data set [12] is L1210. In words: Antitumor activity against mouse L1210 cells allografted mouse assessed as host survival at 100 mg/kg, ip qd for 9 days relative to control. In kind it is functional. The settings on record: route intraperitoneal. In short, it runs like this:
as §1

Data set [13] deals with Mus musculus. In words: Toxicity in mouse B16 cells allografted mouse at 360 mg/kg, ip qd for 9 days. The following applies: in vivo, 216 h. In kind it is organism-based. Also noted: dose 360 mg/kg, route intraperitoneal. In short, it runs like this:
(§4)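 Mice bearing B16 melanoma, dosed ip once daily for 9 days from 24 h after tumor implantation. Toxicity is recorded as the average body weight change at the end of drug treatment.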

For data set [14], the system named is Mus musculus. In words: Toxicity in mouse B16 cells allografted mouse at 216 mg/kg, ip qd for 9 days. The data set is classed as organism-based. Details: dose 216 mg/kg, route intraperitoneal. The following applies: in vivo, 216 h. In short, it runs like this: as §4
In data set [15] the test system is Mus musculus. Description: Toxicity in mouse B16 cells allografted mouse at 130 mg/kg, ip qd for 9 days. In kind it is organism-based. The settings on record: in vivo, 216 h. Details: dose 130 mg/kg, route intraperitoneal. The method, boiled down:
as §4

Data set [16] concerns B16. Description: Antitumor activity against mouse B16 cells allografted mouse assessed as host survival at 360 mg/kg, ip qd for 9 days relative to control. The data set is classed as functional. The settings on record: route intraperitoneal. The method, boiled down:
(§5)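 B16 melanoma-bearing mice given drug ip once daily for 9 days, starting 24 h after tumor implantation. Read-out is average survival in days, expressed as %T/C = (average survival of treated mice)/(average survival of control mice) × 100.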

Data set [17] relates to B16. In words: Antitumor activity against mouse B16 cells allografted mouse assessed as host survival at 216 mg/kg, ip qd for 9 days relative to control. In kind it is functional. The following applies: route intraperitoneal. The method, boiled down: as §5
Data set [18] concerns B16. Description: Antitumor activity against mouse B16 cells allografted mouse assessed as host survival at 130 mg/kg, ip qd for 9 days relative to control. The settings on record: route intraperitoneal. The data set is classed as functional. The method, boiled down:
as §5

Data set [19] is described as follows: Binding affinity to synthetic melanin at 5.8 mg/100 mL after 15 mins by UV-spectroscopic analysis. In kind it is physicochemical. The settings on record: 0.25 h. In short, it runs like this: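 Synthetic melanin was made from DL-Dopa with tyrosinase in 0.1 M phosphate pH 6.6 at 37 °C for 4 h. Melanin suspension (1.1 mg dry weight) was mixed with phosphate buffer (0.05 M, pH 6.4, 5% Me2SO), water, and 1 mL of drug solution (5.8 mg/100 mL). The mixture was shaken 15 min at room temperature and filtered. Unbound drug in the filtrate was measured by UV against a drug-free blank.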

For the compound `CN(C)/N=N\c1ccnc2cc(I)ccc12`, the T/C stood at 117% in the data set with P388 [1]; 130% with P388 [2]; 127% in the data set with P388 [3]; 107% in the data set on L1210 [6]; 131% with L1210 [7]. Further, the Activity was 4.9% in the data set on Mus musculus [4]; 2.9% in the data set with Mus musculus [5]; 10.8% in the data set on Mus musculus [8]; 5.7% in the data set with Mus musculus [9]; -5.2% in the data set on Mus musculus [10].

`CN(C)/N=N/c1[nH]cnc1C(N)=O` [DACARBAZINE]: the T/C is 150% in the data set on P388 [11]; 167% in the data set on L1210 [12]; 76% in the data set on B16 [16]; 109% in the data set on B16 [17]; 105% with B16 [18]. Further, the Activity with Mus musculus [13] was -3%; with Mus musculus [14] it was -3.2%; in the data set with Mus musculus [15], -2.9%; in [19] it was 19.3%. The Survival was 16 days in the data set with B16 [16], 22.8 days in the data set on B16 [17] and 22 days in the data set on B16 [18].

Broadly, the T/C is the ratio of treated to control.
